M1 ag – activates human CHRM1 receptor; CHO-K1 hM1, Fluo-8 calcium fluorescence, agonist mode; 0% DMSO, 100% acetylcholine EC100; P11229; AID 588814; 360,000 tested, 0.33% active; activation, % at 3 µM;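 active = activation above the run's mean compound activation plus 3 SD, cut at about 16% in these data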;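 note: peak over basal fluorescence ratio within a 140 s kinetic read after compound addition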
CHRM1 PAM – human CHRM1 positive allosteric modulation; 360,000 tested, 0.088% active; activation, % at 3 µM; P11229; AID 588819; CHO-K1 hM1, Fluo-8 calcium fluorescence, ACh EC20; 0% = ACh EC20, 100% = maximal ACh; in the data active = activation above about 19%, passing the limit was not always enough
TAAR1 antag – antagonists of human TAAR1. inhibition, % at 3 µM. AID 624466. CHO RD-HGA16 TAAR1, Fluo-8 calcium fluorescence, antagonist. Q96RJ0. 360,000 tested, 1.5% active;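 active = inhibition above a per-plate cutoff, the mean inhibition of test compounds on that plate plus 3 SD, cut at about 49% in these data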;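 note: 0% = DMSO plus EC80 beta-PEA response and 100% = DMSO alone without agonist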
Target sequence (Q96RJ0 whole entry, looked up): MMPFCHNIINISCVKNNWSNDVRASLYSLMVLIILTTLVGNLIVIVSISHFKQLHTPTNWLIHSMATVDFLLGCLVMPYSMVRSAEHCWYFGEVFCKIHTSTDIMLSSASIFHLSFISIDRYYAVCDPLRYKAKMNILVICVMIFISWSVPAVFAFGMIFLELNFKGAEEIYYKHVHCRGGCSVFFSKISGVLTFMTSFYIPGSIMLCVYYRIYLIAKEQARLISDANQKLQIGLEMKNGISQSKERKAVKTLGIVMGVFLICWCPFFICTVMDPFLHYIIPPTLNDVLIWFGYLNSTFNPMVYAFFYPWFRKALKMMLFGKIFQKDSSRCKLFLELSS
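Assay system: RD-HGA16 CHO cells with stable hTAAR1 and Gα16 / Reagent: EC80 β-phenethylamine stimulus / Doses: 3 µM, single point / Timing: dye loading 75 min at 37 °C, then 30 min room temperature / Measured by: Fluo-8 intracellular calcium dye fluorescence, real-time kinetic reads / Controls: vehicle wells and EC80 agonist wells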
TAAR1 ag – human TAAR1 agonism | 360,000 tested, 0.99% active | Q96RJ0 | activation, % at 3 µM | CHO RD-HGA16 TAAR1, Fluo-8 calcium fluorescence; vehicle wells 0%, saturating PEA agonist 100%;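 active = activation above the mean activation of all test compounds in the run plus 3 SD, cut at about 38% in these data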
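System: CHO-derived RD-HGA16 cells with stable Gα16 and human TAAR1. Times: 17-24 h plating, Fluo-8 75 min 37 °C, 30 min RT. Measured by: calcium-sensitive Fluo-8 signal, excitation 470-495, emission 515-575 nm. Read-out basis: % activation relative to PEA EC100 response. Control set: DMSO and PEA EC100. Repeats: no replicates (n 1).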
CHRM1 antagonist – antagonists of human M1 muscarinic receptor | CHO-K1 hM1, Fluo-8 calcium fluorescence, ACh EC80 antagonist | inhibition, % at 3 µM | 360,000 tested, 1.3% active | AID 588852;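 active = percent inhibition above its own plate's cutoff, namely the mean of that plate's compound wells plus 3 SD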;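 note: peak over basal fluorescence ratio during 140 s after agonist addition; 0% = ACh EC80 plus DMSO and 100% = DMSO alone without agonist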
TAAR1 nonsel count – nonselective antagonism, TAAR1 counter-screen; shares compounds with TAAR1 antag; counterscreen cell line, calcium fluorescence, antagonist mode; inhibition, % at 3 µM; 2,400 tested, 77% active; in the data active = inhibition above about 22%;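 note: CHO-Ga16 host cells stimulated with ATP at an EC80 level; 0% = agonist EC80 plus vehicle and 100% = vehicle without agonist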
TAAR1 ant conf – confirmation of human TAAR1 antagonists | TAAR1-expressing cells, fluorescence antagonist read-out | shares compounds with TAAR1 antag | inhibition, % at 3 µM | 2,400 tested, 40% active; in the data active = inhibition above about 49%;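 note: CHO-Ga16 host cells challenged with agonist PEA near its EC80; 0% = agonist at EC80 plus vehicle and 100% = vehicle with no agonist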
Ga16 nonsel ag – nonselective Ga16 agonist in TAAR1 antagonist counter-screen. shares compounds with TAAR1 antag. Ga16-expressing cells, calcium fluorescence, agonist counterscreen. activation, % at 3 µM. 2,400 tested, 18% active; in the data active = activation above about 12%;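 note: 0% = vehicle wells and 100% = saturating stimulus response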
TAAR1 ag counter – counter-screen for human TAAR1 antagonists: TAAR1 agonists; AID 651955; activation, % at 3 µM; shares compounds with TAAR1 antag; hTAAR1 cell line, fluorescence activation, agonist mode; 2,400 tested, 2% active; in the data active = activation above about 37%;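 note: CHO cells stably expressing TAAR1 with calcium dye readout; 0% = DMSO vehicle and 100% = full agonist response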
Starred values were filed as active, the others as inactive; . = not tested or not shown. Shown are actives, neighbours in structure and some others; about 3.4% of the full set was active somewhere.

SMILES | M1 ag | CHRM1 PAM | TAAR1 antag | TAAR1 ag | CHRM1 antagonist | TAAR1 nonsel count | TAAR1 ant conf | Ga16 nonsel ag | TAAR1 ag counter
COc1cccc(NC(=O)CCSc2ccc3ccccc3n2)c1 | -10 | 1 | 76* | -3 | -9 | 8 | 14 | 3 | -1
COc1ccc(/C=N/Nc2nc(-c3ccc(C)cc3)c(NC(C)=O)s2)cc1 | 2 | 12 | 51* | 0 | -11 | 7 | 42 | 1 | 4
CS(=O)c1nc(-c2ccc(Br)cc2)cc(-c2ccccc2)c1C#N (stereo unspecified) | 2 | 4 | 70* | -2 | -7 | 27* | 53* | 4 | 2
Cc1c(NC(=O)CSc2ccc(Cl)cc2)cccc1-c1nc2ncccc2o1 | 0 | -1 | 60* | 11 | -19 | 31* | 46 | 11 | 10
O=C(Nc1nc(-c2ccc(F)c(F)c2)cs1)c1cc([N+](=O)[O-])ccc1N1CCOCC1 | -3 | 6 | -9 | 1 | -4 | . | . | . | .
CC(C)(C)OC(=O)C[C@H]1C/C=C\C[C@H](CC(=O)N(CCO)Cc2ccccc2)C(=O)N[C@@H](c2ccccc2)COC1=O | -4 | -18 | 56* | 21 | 30 | 30* | 44 | 9 | 5
O=S(=O)(CS(=O)(=O)c1ccc(Br)cc1)c1ccc(Br)cc1 | . | . | -8 | -1 | . | . | . | . | .
COc1ccc(C(=O)NCCNc2nc3cc(C)cc(C)c3cc2C#N)c(OC)c1 | . | . | -5 | -2 | . | . | . | . | .
CC(C)C(C(=O)NCc1ccccc1)N1CCN(C(=O)C2CCCO2)CC1 (stereo unspecified) | . | . | -20 | 2 | . | . | . | . | .
O=C(NCCOc1ccc(F)cc1)c1ccccc1SCc1ccccc1 | -5 | -11 | 60* | 10 | 3 | 30* | 53* | 7 | 3
COc1ccc(-c2cc(-c3ccc(OC)c(OC)c3)n[nH]2)c(O)c1 | -7 | 11 | 11 | 7 | -10 | . | . | . | .
COc1ccc(OCCCN2CCc3ccccc3C2)cc1 | -9 | 3 | -16 | 6 | -1 | . | . | . | .
Cc1cccc(-c2cccc3[nH]c4c(c23)CCN2C(=O)[C@H]3[C@H](C)ON(C)[C@H]3C[C@@H]42)c1 | . | . | 39 | 17 | . | . | . | . | .
N=c1c2c(-c3ccccc3)c(-c3ccccc3)n(Cc3ccco3)c2ncn1Cc1ccccc1 | -3 | 1 | 8 | 16 | 0 | . | . | . | .
Cc1ccccc1NC(=O)NCCc1ccc(Cl)cc1 | -3 | 8 | 13 | -1 | -4 | . | . | . | .
CN(CCC#N)C(=O)COC(=O)c1c2c(nc3ccccc13)/C(=C/c1ccco1)CC2 | -4 | 8 | -11 | -1 | -3 | . | . | . | .
CC1(c2nnc(-c3cccc(Cl)c3)o2)CC(c2c(Cl)cccc2Cl)=NO1 (stereo unspecified) | -5 | -5 | 64* | 7 | 1 | 22* | 35 | 1 | 1
CCOC(=O)c1cc(-c2ccccc2)nn1CC1CC(c2ccc(Cl)cc2)=NO1 (stereo unspecified) | -4 | -12 | 80* | 13 | 17 | 24* | 47 | 6 | 3
CCCCN(C)c1c(C)nc2ccc(C(=O)N(C)Cc3ccco3)cn12 | -6 | -7 | -23 | 5 | 10 | . | . | . | .
Cc1cc(C)c2sc(N(CCCN(C)C)C(=O)c3ccc(S(=O)(=O)N(C)Cc4ccccc4)cc3)nc2c1 | -5 | -1 | 50* | 35 | 7 | 39* | 40 | 26* | 46*
C=CC[C@@H](Cc1ccc(F)cc1)C(=O)OC[C@@H]1CCCN1C(=O)[C@@H](CC=C)CC(=O)N[C@H](CO)Cc1ccccc1 | -4 | -10 | 66* | 26 | 18 | 36* | 34 | 9 | 9
